# Measurements of several laboratories.
# Compare with care: the assays were run in different laboratories.
# Target: Microtubule-associated serine/threonine-protein kinase 1 (MAST1, Homo sapiens, UniProt Q9Y2H9)
Structure (SMILES),effect on,technique,concentration,remaining binding [%]
O=C(Nc1cccnn1)N1CC(C/C=C/c2cncc(Oc3ccc(C(F)(F)F)cn3)n2)C1,cell-free assay,competition with immobilised ligand,1 µM,58
C[C@@H](c1ccc(-n2cnc3c(N)ncnc32)cc1)N1CCc2nn(C)c(Cc3ccccc3)c2C1=O,binding,competition with immobilised ligand,0.1 µM,40
CC1CCCN1c1nccc(-c2cnn3ncccc23)n1 (stereo not drawn),binding,,1 µM,100
COc1ccc2c(c1)O[C@H](c1ccc(OC)c(OC)c1)C[C@@H]2NC(=O)C1(c2ccc3c(c2)OC(F)(F)O3)CC1,cell-free assay,competition with immobilised ligand,1 µM,100
COc1ccnn2ncc(-c3ccnc(N(C)C)n3)c12,binding,,1 µM,99
COc1ccc2cc(OCC3(C(=O)O)CN(C(=O)c4ccc(F)cc4)C3)ccc2c1,cell-free assay,competition with immobilised ligand,1 µM,100
C[C@@H]1CCN(c2nccc(-c3cnn4ncccc34)n2)C1,binding,,1 µM,100
O=C(c1ccc(Nc2ncc(Cl)c(-c3cc4ccccc4s3)n2)cc1)N1CCC(N2CCCC2)CC1,binding,competition with immobilised ligand,1 µM,52
c1cnn2ncc(-c3ccnc(N4CCC45COC5)n3)c2c1,binding,,1 µM,55
FC(F)(F)Oc1cccc(-c2cnc3ccc(-c4ccncc4)nn23)c1,cell-free assay,competition with immobilised ligand,5 µM,51
N[C@@H]1CCN(c2nccc(-c3cnn4ncccc34)n2)C1,binding,,1 µM,100
C=CC(=O)N1CCC(C(=O)NCC(=O)N2CCN(c3nc(-c4cnc(N)nc4C(F)F)nc(N4CCOCC4)n3)CC2)CC1,binding,competition with immobilised ligand,1 µM,100
Cc1cnc(Nc2ccc(C(=O)N3CCC(N4CCCC4)CC3)cc2)nc1-c1cc2ccccc2s1,binding,competition with immobilised ligand,1 µM,55
CN(C)c1ncc(F)c(-c2cnn3ncccc23)n1,binding,,1 µM,96
CNC(=O)[C@@H]1CC[C@@H](n2c(-c3ccc4cnccc4c3)nc3ccc(C(=O)NCc4cccc(C(N)=O)c4)cc32)C1,binding,competition with immobilised ligand,1 µM,100
Cc1c(NC(=O)c2cc(C(N)=O)nc3cc(F)ccc23)c(C(F)(F)F)nn1Cc1ccc(C#N)cc1,cell-free assay,competition with immobilised ligand,1 µM,77
O=C(c1ccc(Nc2ncc(Cl)c(-c3ccc(Cl)s3)n2)cc1)N1CCC(N2CCCC2)CC1,binding,competition with immobilised ligand,1 µM,16
Cc1cc(-n2nc(Cc3cc(F)cc(C(F)(F)F)c3)nc2C)ccc1C(N)=O,cell-free assay,competition with immobilised ligand,1 µM,100
Nc1ncc2c(n1)-c1c([nH]c3ccc(C#CC4CC4)cc13)CCCC2,binding,competition with immobilised ligand,1 µM,62
CC(=O)C1=C(C)N(c2cccc(C(F)(F)F)c2)C(=O)N[C@@H]1c1ccc(C#N)nc1,cell-free assay,competition with immobilised ligand,1 µM,96.9
O=C(Nc1c[nH]nc1C(=O)NC1CCNCC1)c1cc(F)cc(F)c1,binding,competition with immobilised ligand,1 µM,100
